# Screening results (PubChem)
# Casp6 inh: inhibitors of human caspase-6. purified caspase-6, Z-VEID-R110 cleavage fluorescence. inhibition, % at 12.5 µM. actives 0.53% (n = 350,000). P55212. AID 686996;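 active = mean inhibition across replicates at least about 35%, with every replicate also reaching that limit, limit read from the data; inconclusive = only one of the two criteria met; inactive = neither criterion met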
# Target sequence (P55212 24-179 limits assumed): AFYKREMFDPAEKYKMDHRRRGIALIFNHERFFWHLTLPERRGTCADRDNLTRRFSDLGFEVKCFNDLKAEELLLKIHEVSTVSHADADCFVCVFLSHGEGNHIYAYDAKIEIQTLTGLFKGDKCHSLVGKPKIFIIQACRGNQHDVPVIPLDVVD
# Target sequence (P55212 194-293 limits assumed): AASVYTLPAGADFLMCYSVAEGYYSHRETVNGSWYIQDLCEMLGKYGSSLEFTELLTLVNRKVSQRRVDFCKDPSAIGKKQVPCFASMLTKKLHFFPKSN
# esBAF inh: blocks esBAF chromatin remodeling in mouse ES cells. Bmi1-luciferase knock-in reporter, 24 h; 100% = twice the neutral-well signal. reporter increase, % at 12.5 µM. actives 2% (n = 350,000). AID 602393; in the data active = activation above about 40%; inconclusive = no clear call, values can overlap the other calls;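 also: a rise in the Bmi1 reporter signal indicates esBAF inhibition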
# MITF act: increases MITF-driven TRPM1 promoter luciferase signal. AID 588334. actives 0.75% (n = 300,000). activation, % at 12.5 µM. SK-MEL-5 TRPM1-promoter luciferase, 24 h; % of positive control, neutral wells = 0;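 active = mean activation of at least 80% with every replicate also reaching 80%; inconclusive = mean reaches 80% but some replicate falls short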
# NSD2 inh: inhibitors of human histone methyltransferase NSD2; NSD2 peptide methylation, AlphaScreen, 120 min; inhibition, % at 12.5 µM; actives 0.54% (n = 310,000); in the data active = inhibition above about 50%
# Xi reactivation: reactivates the inactive X chromosome in mouse fibroblasts; XiGFP mouse fibroblasts, % GFP-positive cells imaging, 3 d; cells co-treated with 5-aza-dC sensitizer; scaled so ellipticine positive control = 100%; activation, % at 7.58 µM; actives 0.055% (n = 360,000); AID 743238;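 active = mean normalized replicate activation at least 10% and every replicate at or above 10%; inconclusive = only one of the two criteria met; inactive = mean below 10% and not all replicates reach 10%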
#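 Material: XiGFP fibroblasts, SV40-immortalized. Buffer or medium: DMEM plus 5-aza-dC sensitizer. Compound: single concentration per compound, delivered by pin transfer. Times: 3 days compound exposure. Controls: ellipticine 6 µM.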
# Wnt act: Wnt/beta-catenin pathway activation; Wnt/beta-catenin reporter cell assay, activator, plate reader; activation, % at 9.35 µM; actives 1.2% (n = 300,000); AID 743398; in the data active = activation above about 30%, passing the limit was not always enough; inconclusive = no clear call, values can overlap the other calls
# Hits are given with their value; n = inactive; u = inconclusive; x = no result given. Shown are actives, neighbours in structure and some others; about 3% of the full set was active somewhere.
SMILES,Casp6 inh,esBAF inh,MITF act,NSD2 inh,Xi reactivation,Wnt act
COc1cc(N=Nc2ccc(C(=O)N(C)C)cc2)c(C)cc1N,n,58,n,n,n,n
O=C(c1cnccn1)N1CC(=O)N2[C@@H](CO)[C@@H](c3ccc(C#CC4CCCCC4)cc3)[C@@H]2C1,n,x,x,x,n,x
O=C(CCc1nnc(-c2ccccc2)o1)NC1CCCCC1,n,48,u,x,n,n
CS(=O)(=O)N1CCc2cc(C(=O)Nc3ccc(Cl)cc3)ccc21,n,63,x,n,n,n
O=C(Nc1ccc2c(c1)OCO2)c1ccc2nc[nH]c2c1,x,48.6,n,n,x,x
O=[N+]([O-])c1cccc(-c2cnc3ccccc3n2)c1,n,52,n,n,n,n
C[C@@H]1CN([C@@H](C)CO)S(=O)(=O)c2ccc(C#CC3CCCC3)cc2O[C@@H]1CN(C)C(=O)C1CC1,n,n,x,x,n,x
O=C(CSc1n[nH]c(-c2ccccc2)n1)N1CCCC1,n,n,n,n,x,n
COc1ccc(-c2cn(CCC(=O)O)c(-c3ccncc3)n2)cc1,n,n,n,x,n,n
COc1cc(CNCc2ccccn2)ccc1OCc1ccc(Cl)c(Cl)c1,n,n,105,n,n,n
C/C(=N\NS(=O)(=O)c1ccc([N+](=O)[O-])cc1)c1ccc(NC(=O)c2ccco2)cc1,n,n,n,n,n,34.1
O=[N+]([O-])c1ccccc1C=NNc1ccccc1,n,91.5,n,n,n,35.4
CC1(C)CC(=O)c2cnc(N3CCc4ccccc4C3)nc2C1,n,69,n,n,x,n
CCC(c1nc2ccccc2[nH]1)N(C(=O)Cc1cc(OC)cc(OC)c1)c1ccc(N2CCOCC2)cc1 (configuration not stated),n,n,x,x,n,n
COc1ccc(-c2cc3ccc(OCC(C)=O)cc3oc2=O)cc1OC,n,46.7,91.8,n,n,n
Nc1ccc(CSc2ccccc2)cc1,n,54,n,n,n,n
Cc1cc(C)c2nc(N(CCCN(C)C)C(=O)C3=COCCO3)sc2c1,n,n,n,x,n,n
O=C(Nc1ccc(Cl)cc1)c1ccc(CN2CCc3ccccc3C2)cc1,n,49,n,x,n,n
Nc1cc([N+](=O)[O-])ccc1OCc1ccccc1,n,x,n,n,n,48
CC(C)NC(=O)N(C)C[C@@H]1OCCCC[C@H](C)Oc2ccc(NC(=O)Nc3ccc(C(F)(F)F)cc3)cc2C(=O)N([C@H](C)CO)C[C@@H]1C,n,n,x,x,u,x
CCOC(=O)CCCCC(=O)c1[nH]c(=O)[nH]c1C[n+]1ccc(C)cc1,n,n,n,n,n,n
CC1CCN(C(=O)c2cc(-c3ccccc3O)on2)CC1,n,n,104,x,n,63
Cc1ccc(-c2cc(C(=O)NC3CCCCC3)no2)cc1,n,n,114,n,n,n
Cc1ccc(-c2nc3ccc(Cl)cn3c2Cc2ccccc2C(F)(F)F)cc1,n,n,x,x,n,n
CN(CCc1ccccn1)c1ccccc1,n,48,n,n,n,n
SMILES,Casp6 inh,esBAF inh,MITF act,NSD2 inh,Xi reactivation,Wnt act
Nc1n[nH]c(N)c1N=Nc1cccc(C(F)(F)F)c1,n,51,n,n,n,n
COC(=O)C[C@H]1C[C@@H]2c3cc(NC(=O)c4cccnc4)ccc3O[C@@H]2[C@H](CO)O1,n,n,x,x,n,x
C=CCSc1n[nH]c(-c2ccc(OC)cc2)n1,x,54,101,n,x,x
CO[C@@H]1CN(C)C(=O)c2ccc(NC(=O)c3ccc4c(c3)OCO4)cc2OC[C@@H](C)N(CC2CC2)C[C@@H]1C,n,n,x,x,n,x
COc1ccc(/C=N/Nc2nc3ccccc3o2)cc1O,x,n,n,n,x,62.1
CCOc1ccc(-c2n[nH]c(C(=O)NN)c2C)cc1,n,55,n,n,n,n
COc1cccc(-c2cnc3c(c2)C(=O)N([C@@H](C)CO)C[C@H](C)[C@@H](CN(C)C(=O)CN(C)C)O3)c1,n,n,x,x,n,x
C/C(=N\NC(=O)c1ccccc1)c1ccc(NC(=O)c2cccs2)cc1,n,x,n,n,n,n
N#Cc1nc(COc2ccccc2)oc1N1CCCCC1,n,60.0,n,x,n,n
N#C/C(=C(/O)c1cc2ccccc2o1)c1nc2ccccc2s1,n,n,n,n,n,n
CO[C@@H]1CN(C)C(=O)c2ccc(NC(=O)NC(C)C)cc2OC[C@H](C)N(C(=O)CC2CC2)C[C@@H]1C,x,n,x,x,n,x
O=C(c1ccco1)N1CCC(c2ccccc2)C1 (configuration not stated),x,53.8,u,x,x,x
CNC[C@H]1Oc2cc(-c3ccncc3)ccc2S(=O)(=O)N([C@@H](C)CO)C[C@H]1C,n,n,x,x,n,x
COc1ccccc1CNC(=O)C[C@H]1C[C@H]2c3cc(NC(=O)Cc4ccncc4)ccc3O[C@H]2[C@H](CO)O1,n,n,x,x,n,x
CC(=O)c1c(C)[nH]c(C(=O)COC(=O)c2cccnc2Cl)c1C,n,52.1,n,n,n,n
CNC[C@@H]1OCCCC[C@@H](C)Oc2ccc(NS(=O)(=O)c3c(C)noc3C)cc2C(=O)N([C@@H](C)CO)C[C@H]1C,x,n,x,x,x,x
N#C/C(=N\Nc1ccc(F)cc1)C(=N)N1CCCCC1,x,n,114.5,n,x,x
C/C=C/c1ccc([C@@H]2[C@@H](CO)N(Cc3nccs3)C23CN(CC2CCCC2)C3)cc1,x,x,x,x,n,x
CC(C)(C)S(=O)(=O)c1cnc(N2CCCCC2)nc1N,n,x,n,n,n,n
CC(=O)Nc1sc2c(c1C#N)CCCC2,x,n,x,n,x,n
COc1cc(/C=C/c2ccc3cccc(O)c3n2)cc(OC)c1OC,n,n,n,n,n,64.8
CC1CCCCN1C(=O)CSc1nnc(-c2ccc(Cl)s2)o1 (configuration not stated),x,63,n,n,x,x
COc1cccc(Nc2nn3c(=O)c4ccccc4nc3s2)c1,x,69,114,x,x,x
CCOc1ccc(NC(C(=O)Nc2cccc(C(C)=O)c2)c2ccccc2)cc1 (configuration not stated),n,x,n,n,n,n
C/C=C/c1ccc([C@H]2[C@@H](CO)N3C(=O)CN(C(=O)Nc4ccc(F)cc4)C[C@@H]23)cc1,x,x,x,x,n,x
SMILES,Casp6 inh,esBAF inh,MITF act,NSD2 inh,Xi reactivation,Wnt act
CC(=O)c1ccc(NC(=O)N2CCc3ccccc3C2)cc1,n,x,n,x,n,n
NC(=O)c1cccc(-c2noc(-c3ccccc3F)n2)c1,n,n,n,x,n,n
Cc1ccc(S(=O)(=O)N2CCN(C(=O)c3ccc4ccccc4n3)CC2)c(C)c1,n,57.7,n,n,n,n
Oc1ccccc1/C=N/Nc1nc2ccccc2o1,n,n,n,n,n,u
COc1ccc(NC(=O)N(C)C[C@@H]2OCCCC[C@H](C)Oc3ccc(NC(=O)CCCN(C)C)cc3C(=O)N([C@@H](C)CO)C[C@H]2C)cc1,n,n,x,x,n,x
CC(C)c1ccc(-c2nn(-c3ccccc3)cc2C2C(C#N)=C(N)OC3=C2C(=O)CC(C)(C)C3)cc1 (configuration not stated),x,52,x,n,x,n
